# Results published in ChEMBL document CHEMBL2417469, “Synthesis of novel analogs of 2-pyrazoline obtained from [(7-chloroquinolin-4-yl)amino]chalcones and hydrazine as potential antitumor and antimalarial agents” (Eur J Med Chem, 2013).
# Assays:
# [1] = Toxicity in RBC (unknown origin) assessed as hemolysis after 48 hrs at 20 to 80 ug/ml by spectrophotometry; assay type: cell-based, Erythrocyte; conditions: red blood cells (RBC); read-out: Activity
# Summary of the method: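 Red blood cells at 5% hematocrit in RPMI 1640 exposed to 20, 40 and 80 µg/mL for 48 h at 37 °C; free hemoglobin read spectrophotometrically at 542 nm.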
# [2] = tested on: MCF7; assay: Cytotoxicity against human MCF7 cells after 48 hrs by SRB assay; assay type: functional; conditions: MCF7, 48 h; for CC50: read-out: LC50 (the source's name)
# Summary of the method: (§1)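 NCI 60-cell-line screen. Cells preincubated 24 h at 37 °C, 5% CO2; time-zero plates TCA-fixed. Compounds dissolved in DMSO and tested at five concentrations (100, 10, 1.0, 0.1, 0.01 µM) for 48 h continuous exposure. Adherent cells fixed with cold TCA (10% final), then SRB stained; absorbance at 515 nm. GI50, TGI and LC50 calculated from growth relative to time-zero and untreated controls.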
# [3] = tested on: DU-145; assay: Cytotoxicity against human DU145 cells after 48 hrs by SRB assay; assay type: functional; conditions: DU-145, 48 h; summary of the method: as §1
# [4] = tested on: UO-31; assay: Cytotoxicity against human UO31 cells after 48 hrs by SRB assay; assay type: functional; conditions: UO-31, 48 h
# Summary of the method: (§2)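 NCI 60-cell screen. Cells grew 24 h (37 °C, 5% CO2) before compound was added. Compounds were in DMSO and diluted in medium with gentamicin, then tested at five levels (100, 10, 1.0, 0.1, 0.01 µM) with 48 h continuous exposure. Adherent cells were fixed with TCA (10% final) and stained with 0.4% SRB, absorbance read at 515 nm. A time-zero plate was included. LC50 is the concentration giving 50% loss of protein relative to time zero.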
# [5] = tested on: RXF 393; assay: Cytotoxicity against human RXF393 cells after 48 hrs by SRB assay; assay type: functional; conditions: RXF 393, 48 h; summary of the method: as §1
# [6] = tested on: A498; assay: Cytotoxicity against human A498 cells after 48 hrs by SRB assay; assay type: functional; conditions: A498, 48 h; for CC50: read-out: LC50 (the source's name); summary of the method: as §1
# [7] = tested on: 786-0; assay: Cytotoxicity against human 786-0 cells after 48 hrs by SRB assay; assay type: functional; conditions: 786-0, 48 h; summary of the method: as §1
# [8] = tested on: SK-OV-3; assay: Cytotoxicity against human SKOV3 cells after 48 hrs by SRB assay; assay type: functional; conditions: SK-OV-3, 48 h; summary of the method: as §1
# [9] = tested on: OVCAR-8; assay: Cytotoxicity against human OVCAR8 cells after 48 hrs by SRB assay; assay type: functional; conditions: OVCAR-8, 48 h; summary of the method: as §1
# [10] = tested on: OVCAR-5; assay: Cytotoxicity against human OVCAR5 cells after 48 hrs by SRB assay; assay type: functional; conditions: OVCAR-5, 48 h; summary of the method: as §1
# [11] = tested on: OVCAR-4; assay: Cytotoxicity against human OVCAR4 cells after 48 hrs by SRB assay; assay type: functional; conditions: OVCAR-4, 48 h; summary of the method: as §1
# [12] = tested on: OVCAR-3; assay: Cytotoxicity against human OVCAR3 cells after 48 hrs by SRB assay; assay type: functional; conditions: OVCAR-3, 48 h; summary of the method: as §1
# [13] = tested on: SK-MEL-5; assay: Cytotoxicity against human SK-MEL-5 cells after 48 hrs by SRB assay; assay type: functional; conditions: SK-MEL-5, 48 h; summary of the method: as §1
# [14] = tested on: SK-MEL-28; assay: Cytotoxicity against human SK-MEL-28 cells after 48 hrs by SRB assay; assay type: functional; conditions: SK-MEL-28, 48 h; for CC50: read-out: LC50 (the source's name); summary of the method: as §1
# [15] = tested on: M14; assay: Cytotoxicity against human M14 cells after 48 hrs by SRB assay; assay type: functional; conditions: M14, 48 h; for CC50: read-out: LC50 (the source's name); summary of the method: as §1
# [16] = tested on: Malme-3M; assay: Cytotoxicity against human MALME-3M cells after 48 hrs by SRB assay; assay type: functional; summary of the method: as §1
# [17] = tested on: U-251; assay: Cytotoxicity against human U251 cells after 48 hrs by SRB assay; assay type: functional; conditions: U-251, 48 h; for CC50: read-out: LC50 (the source's name); summary of the method: as §2
# [18] = tested on: SNB-19; assay: Cytotoxicity against human SNB19 cells after 48 hrs by SRB assay; assay type: functional; conditions: SNB-19, 48 h; summary of the method: as §2
# [19] = tested on: SW-620; assay: Cytotoxicity against human SW620 cells after 48 hrs by SRB assay; assay type: functional; conditions: SW-620, 48 h; summary of the method: as §2
# [20] = tested on: KM12; assay: Cytotoxicity against human KM12 cells after 48 hrs by SRB assay; assay type: functional; conditions: KM12, 48 h; summary of the method: as §1
# [21] = tested on: COLO 205; assay: Cytotoxicity against human COLO205 cells after 48 hrs by SRB assay; assay type: functional; conditions: COLO 205, 48 h; summary of the method: as §1
# [22] = tested on: NCI-H460; assay: Cytotoxicity against human NCI-H460 cells after 48 hrs by SRB assay; assay type: functional; conditions: NCI-H460, 48 h; summary of the method: as §1
# [23] = Cytotoxicity against human EKVX cells after 48 hrs by SRB assay; assay type: functional; summary of the method: as §1
# [24] = tested on: A549; assay: Cytotoxicity against human A549/ATCC cells after 48 hrs by SRB assay; assay type: functional; conditions: A549, 48 h; for CC50: read-out: LC50 (the source's name); summary of the method: as §1
# [25] = tested on: K562; assay: Cytotoxicity against human K562 cells after 48 hrs by SRB assay; assay type: functional; conditions: K562, 48 h; summary of the method: as §1
# [26] = tested on: HL-60(TB); assay: Cytotoxicity against human HL-60(TB) cells after 48 hrs by SRB assay; assay type: functional; conditions: HL-60, 48 h; for CC50: read-out: LC50 (the source's name); summary of the method: as §1
# [27] = tested on: NCI-H322M; assay: Cytotoxicity against human NCI-H322M cells after 48 hrs by SRB assay; assay type: functional; summary of the method: as §1
smiles,measurement,setting,value
COc1cc(C2CC(c3cccc(Nc4ccnc5cc(Cl)ccc45)c3)=NN2C=O)cc(OC)c1OC (stereo not drawn),hemolysis at 48 h,[1],3.4%
same,GI50,[2],0.37 µM
same,CC50,[2],> 100 µM
same,GI50,[3],2.68 µM
same,LC50 (concentration killing 50% of cells),[3],> 100 µM
same,GI50,[4],1.3 µM
same,LC50,[4],> 100 µM
same,GI50,[5],1.54 µM
same,LC50 (concentration killing 50% of cells),[5],73.4 µM
same,GI50,[6],0.29 µM
same,CC50,[6],> 100 µM
same,GI50,[7],0.84 µM
same,LC50,[7],76.3 µM
same,GI50,[8],1.4 µM
same,LC50 (concentration killing 50% of cells),[8],> 100 µM
same,GI50,[9],2.06 µM
same,LC50 (50% net cell kill),[9],> 100 µM
same,GI50,[10],4.32 µM
same,LC50,[10],> 100 µM
same,GI50,[11],1.13 µM
same,LC50,[11],> 100 µM
same,GI50,[12],0.52 µM
same,LC50,[12],6.06 µM
same,GI50,[13],0.42 µM
same,LC50 (concentration killing 50% of cells present at time zero),[13],23.5 µM
same,GI50,[14],1.02 µM
same,CC50,[14],97.1 µM
same,GI50,[15],0.35 µM
same,CC50,[15],57.5 µM
same,GI50,[16],0.81 µM
same,LC50,[16],> 100 µM
same,GI50,[17],0.45 µM
same,CC50,[17],> 100 µM
same,GI50,[18],3.42 µM
same,LC50,[18],> 100 µM
same,GI50,[19],0.47 µM
same,LC50,[19],> 100 µM
same,GI50,[20],0.5 µM
same,LC50 (concentration killing 50% of cells),[20],> 100 µM
same,GI50,[21],0.64 µM
same,LC50,[21],> 100 µM
same,GI50,[22],0.42 µM
same,LC50,[22],> 100 µM
same,GI50,[23],0.98 µM
same,LC50,[23],> 100 µM
same,GI50,[24],0.66 µM
same,CC50,[24],> 100 µM
same,GI50,[25],0.43 µM
same,LC50 (concentration killing 50% of cells),[25],> 100 µM
same,GI50,[26],0.26 µM
same,CC50,[26],3.97 µM
O=CN1N=C(c2ccc(Nc3ccnc4cc(Cl)ccc34)cc2)CC1c1ccc(Cl)cc1 (stereo not drawn),GI50,[2],0.48 µM
same,CC50,[2],> 100 µM
same,GI50,[3],1.94 µM
same,LC50 (concentration killing 50% of cells),[3],> 100 µM
same,GI50,[4],1.3 µM
same,LC50,[4],> 100 µM
same,GI50,[5],1.88 µM
same,LC50 (concentration killing 50% of cells),[5],> 100 µM
same,GI50,[6],> 100 µM
same,CC50,[6],> 100 µM
same,GI50,[7],0.91 µM
same,LC50,[7],> 100 µM
same,GI50,[8],0.57 µM
same,LC50 (concentration killing 50% of cells),[8],> 100 µM
same,GI50,[9],3.22 µM
same,LC50 (50% net cell kill),[9],> 100 µM
same,GI50,[10],6.46 µM
same,LC50,[10],> 100 µM
same,GI50,[11],6.48 µM
same,LC50,[11],> 100 µM
same,GI50,[12],0.35 µM
same,LC50,[12],> 100 µM
same,GI50,[13],0.81 µM
same,LC50 (concentration killing 50% of cells present at time zero),[13],> 100 µM
same,GI50,[14],0.76 µM
same,CC50,[14],> 100 µM
same,GI50,[15],0.62 µM
same,CC50,[15],> 100 µM
same,LC50,[16],> 100 µM
same,GI50,[17],0.51 µM
same,CC50,[17],> 100 µM
same,GI50,[18],1.92 µM
same,LC50,[18],> 100 µM
same,GI50,[19],0.48 µM
same,LC50,[19],> 100 µM
same,GI50,[20],0.54 µM
same,LC50 (concentration killing 50% of cells),[20],> 100 µM
same,GI50,[21],2.4 µM
same,LC50,[21],> 100 µM
same,GI50,[22],0.59 µM
same,LC50,[22],> 100 µM
same,GI50,[27],> 100 µM
same,LC50 (50% lethal concentration),[27],> 100 µM
same,LC50,[23],> 100 µM
same,GI50,[24],0.99 µM
same,CC50,[24],> 100 µM
same,GI50,[26],0.38 µM
same,CC50,[26],> 100 µM
O=CN1N=C(c2ccc(Nc3ccnc4cc(Cl)ccc34)cc2)CC1c1ccccc1 (stereo not drawn),hemolysis at 48 h,[1],3.8%
same,GI50,[2],3.42 µM
same,CC50,[2],> 100 µM
same,GI50,[3],3.8 µM
same,LC50 (concentration killing 50% of cells),[3],> 100 µM
same,GI50,[4],3.81 µM
same,LC50,[4],> 100 µM
same,GI50,[5],2.2 µM
same,LC50 (concentration killing 50% of cells),[5],> 100 µM
same,GI50,[6],1.3 µM
same,CC50,[6],> 100 µM
same,GI50,[7],3.36 µM
same,LC50,[7],98.4 µM
same,GI50,[8],11.3 µM
same,LC50 (concentration killing 50% of cells),[8],> 100 µM
same,GI50,[9],4.53 µM
same,LC50 (50% net cell kill),[9],> 100 µM
same,GI50,[10],19.8 µM
same,LC50,[10],> 100 µM
same,GI50,[11],3.88 µM
same,LC50,[11],> 100 µM
same,GI50,[12],2.78 µM
same,LC50,[12],43.2 µM
same,GI50,[13],1.38 µM
same,LC50 (concentration killing 50% of cells present at time zero),[13],11.2 µM
same,GI50,[14],8.35 µM
same,CC50,[14],> 100 µM
same,GI50,[15],4.12 µM
same,CC50,[15],> 100 µM
same,GI50,[16],4.21 µM
same,LC50,[16],> 100 µM
same,GI50,[17],3.12 µM
same,CC50,[17],> 100 µM
same,GI50,[18],5.13 µM
same,LC50,[18],> 100 µM
same,GI50,[19],2.73 µM
same,LC50,[19],68.7 µM
same,GI50,[20],3.41 µM
same,LC50 (concentration killing 50% of cells),[20],> 100 µM
same,GI50,[21],2.21 µM
same,LC50,[21],> 100 µM
same,GI50,[22],3.96 µM
same,LC50,[22],> 100 µM
same,GI50,[23],4.94 µM
same,LC50,[23],> 100 µM
same,GI50,[24],4.05 µM
same,CC50,[24],> 100 µM
same,GI50,[26],2.66 µM
same,CC50,[26],72.5 µM
